Tests used:
Conditions in all cases: in vivo, 1 h; call rule not given here
Mus musculus = experiment: Drug uptake in MHC-PPARalpha overexpressing transgenic mouse at 170 uCi, iv after 60 mins by microPET imaging analysis relative to wild type control; type: ADME, organism-based
Summary of the method: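 Transgenic mice overexpressing PPAR-α in heart (ventricular PPAR-α protein about 15-fold above wild-type) and wild-type littermate controls. Dynamic microPET imaging over 0–60 min after intravenous injection of the carbon-11-labelled radiotracer. Radiochemical purity >98%. Cardiac accumulation was quantified as standard uptake values (SUV) and compared with wild-type animals.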

Liver [1] = experiment: Drug uptake in liver of MHC-PPARalpha overexpressing transgenic mouse at 170 uCi, iv after 60 mins by microPET imaging analysis; type: ADME, organism-based
Summary of the method: (§1)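 Dynamic microPET scan over 0–60 min after intravenous injection of the 11C-labelled tracer. Transgenic mice had cardiac-ventricle PPAR-α protein about 15-fold above wild-type littermates. Data were analysed as standard uptake values (SUV).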

Heart = experiment: Drug uptake in heart of MHC-PPARalpha overexpressing transgenic mouse at 170 uCi, iv after 60 mins by microPET imaging analysis; type: ADME, organism-based; summary of the method: as §1
[2] = Drug uptake in cardiac tissue of MHC-PPARalpha overexpressing transgenic mouse at 170 uCi, iv after 60 mins by post-PET gamma counting analysis; type: ADME, organism-based, Heart
Summary of the method: (§2)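 Biodistribution done after PET: tissues were collected after the 0–60 min dynamic scan following intravenous injection of the 11C-labelled tracer. Transgenic mice with about 15-fold ventricular PPAR-α overexpression were used alongside wild-type littermate controls. Uptake was expressed as %ID/g.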

[3] = Drug uptake in wild type mouse cardiac tissue at 170 uCi, iv after 60 mins by post-PET gamma counting analysis; type: ADME, organism-based, Heart; summary of the method: as §2
Blood [4] = experiment: Drug uptake in blood of MHC-PPARalpha overexpressing transgenic mouse at 170 uCi, iv after 60 mins by post-PET gamma counting analysis; type: ADME, organism-based; summary of the method: as §2
Blood [5] = experiment: Drug uptake in wild type mouse blood at 170 uCi, iv after 60 mins by post-PET gamma counting analysis; type: ADME, organism-based; summary of the method: as §2
Lung [6] = experiment: Drug uptake in lungs of MHC-PPARalpha overexpressing transgenic mouse at 170 uCi, iv after 60 mins by post-PET gamma counting analysis; type: ADME, organism-based; summary of the method: as §2
Lung [7] = experiment: Drug uptake in wild type mouse lungs at 170 uCi, iv after 60 mins by post-PET gamma counting analysis; type: ADME, organism-based; summary of the method: as §2
Liver [8] = experiment: Drug uptake in liver of MHC-PPARalpha overexpressing transgenic mouse at 170 uCi, iv after 60 mins by post-PET gamma counting analysis; type: ADME, organism-based; summary of the method: as §2
Liver [9] = experiment: Drug uptake in wild type mouse liver at 170 uCi, iv after 60 mins by post-PET gamma counting analysis; type: ADME, organism-based; summary of the method: as §2
Spleen [10] = experiment: Drug uptake in spleen of MHC-PPARalpha overexpressing transgenic mouse at 170 uCi, iv after 60 mins by post-PET gamma counting analysis; type: ADME, organism-based; summary of the method: as §2
Spleen [11] = experiment: Drug uptake in wild type mouse spleen at 170 uCi, iv after 60 mins by post-PET gamma counting analysis; type: ADME, organism-based; summary of the method: as §2
Kidney [12] = experiment: Drug uptake in kidney of MHC-PPARalpha overexpressing transgenic mouse at 170 uCi, iv after 60 mins by post-PET gamma counting analysis; type: ADME, organism-based; summary of the method: as §2
Kidney [13] = experiment: Drug uptake in wild type mouse kidney at 170 uCi, iv after 60 mins by post-PET gamma counting analysis; type: ADME, organism-based; summary of the method: as §2
Muscle tissue [14] = experiment: Drug uptake in muscle of MHC-PPARalpha overexpressing transgenic mouse at 170 uCi, iv after 60 mins by post-PET gamma counting analysis; type: ADME, organism-based; summary of the method: as §2
Muscle tissue [15] = experiment: Drug uptake in wild type mouse muscle at 170 uCi, iv after 60 mins by post-PET gamma counting analysis; type: ADME, organism-based; summary of the method: as §2

Question: With `CC(C)(Sc1ccc(CCN(CCCCC2CCCCC2)C(=O)Nc2ccc(O[11CH3])cc2)cc1)C(=O)O` as the molecule, how does the “fold change (FC)” value (Mus musculus) read?
Answer: 2

Question: What about the Drug uptake (Liver [1]) of the same molecule?
Answer: Active

Question: And the Drug uptake (Heart)?
Answer: Active

Question: What about the Drug uptake [2] of the same molecule?
Answer: 1.09 % ID/g

Question: And the Drug uptake [3]?
Answer: 0.479 % ID/g

Question: And the Drug uptake (Blood [4])?
Answer: 0.42 % ID/g

Question: And the Drug uptake (Blood [5])?
Answer: 0.42 % ID/g

Question: And the Drug uptake (Lung [6])?
Answer: 2.65 % ID/g

Question: And the Drug uptake (Lung [7])?
Answer: 2.11 % ID/g

Question: What about the Drug uptake (Liver [8]) of the same molecule?
Answer: 55.3 % ID/g

Question: And the Drug uptake (Liver [9])?
Answer: 60.69 % ID/g

Question: What about the Drug uptake (Spleen [10]) of the same molecule?
Answer: 1.33 % ID/g

Question: And the Drug uptake (Spleen [11])?
Answer: 1.55 % ID/g

Question: And the Drug uptake (Kidney [12])?
Answer: 2.58 % ID/g

Question: What about the Drug uptake (Kidney [13]) of the same molecule?
Answer: 2.01 % ID/g

Question: And the Drug uptake (Muscle tissue [14])?
Answer: 0.36 % ID/g

Question: What about the Drug uptake (Muscle tissue [15]) of the same molecule?
Answer: 0.35 % ID/g

Reference: ChEMBL document CHEMBL2086268, “Synthesis, radiolabeling and initial in vivo evaluation of [(11)C]KSM-01 for imaging PPAR-α receptors” (Bioorg Med Chem Lett, 2012)
